Measured values as given in ChEMBL document CHEMBL1146369, “Novel and versatile methodology for synthesis of cyclic imides and evaluation of their cytotoxic, DNA binding, apoptotic inducing activities and molecular modeling study” (Eur J Med Chem, 2007).
pIC50: −log10 of the molar value.

Assays:
[1] = tested on: Vero; test: Cytotoxicity against Vero cells; type: cell-based; settings: Chlorocebus sabaeus
Summary of the method: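 Confluent Vero monolayers in 96-well trays, DMEM with 10% calf serum, exposed in triplicate to 1–500 µM for 48 h at 37 °C. Cells then fixed with 3.7% formaldehyde, rinsed and examined visually. IC50 taken as the concentration causing about 50% loss of monolayer.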

[2] = tested on: Neutrophil; test: Apoptotic activity in human blood neutrophils after 24 hrs; type: functional; design: concentration or dose not given beside the values
Summary of the method: (§1)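 Neutrophils (>98% pure) isolated from peripheral blood of healthy donors by dextran sedimentation and discontinuous plasma Percoll gradients. Cultured at 37 °C, 5% CO2 in RPMI 1640 with 10% autologous platelet-rich-plasma-derived serum. Compound given at 50 µM in DMSO; controls were untreated cells and 0.01% DMSO. Apoptosis scored by May-Grunwald Giemsa morphology, 500 cells/slide, at 0–72 h. Mean ± SD, n = 3-5.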

[3] = tested on: Neutrophil; test: Apoptotic activity in human blood neutrophils after 48 hrs; type: functional; design: concentration or dose not given beside the values; summary of the method: as §1
[4] = tested on: Neutrophil; test: Apoptotic activity in human blood neutrophils after 72 hrs; type: functional; design: concentration or dose not given beside the values; summary of the method: as §1
[5] = Partition coefficient, log P of the compound; type: physicochemical; settings: octanol/water
[6] = Binding affinity to DNA by methyl green/DNA displacement assay; settings: Homo sapiens

With `O=C1c2cccnc2C(=O)N1CCc1ccccc1` the pIC50 [1] was < 4.00.
In the case of `O=C1[C@@H]2C3C=CC(CC3)[C@@H]2C(=O)N1c1ccc(C(F)(F)F)cc1`, the pIC50 [1] was 4.12.
In the case of `CCCCCc1ccc(N2C(=O)c3nccnc3C2=O)cc1`, the pIC50 [1] was 4.80, the Activity [2] was 31.1% and the Activity [3] was 49.2%. For the same compound, the Activity [4] was 60%, the logP [5] was 3.8 and the C50 [6] was 42 µg/mL.
`O=C1[C@@H]2C3C=CC(CC3)[C@@H]2C(=O)N1CCc1ccccc1` showed a pIC50 [1] of 4.06 and a logP [5] of 2.5.
With `COc1ccc(CN2C(=O)c3cccnc3C2=O)cc1` the pIC50 [1] was < 4.00.
`CCCCCc1ccc(N2C(=O)[C@@H]3C4C=CC(CC4)[C@@H]3C2=O)cc1` gave a pIC50 [1] of 5.00, an Activity [2] of 39.11% and an Activity [3] of 58.06%. It also gave an Activity [4] of 70.01%, a logP [5] of 4.2 and a C50 [6] of 31 µg/mL.
Work on `CC(C)(C)N1C(=O)[C@@H]2C3C=CC(CC3)[C@@H]2C1=O` yielded a pIC50 [1] of 4.57, an Activity [2] of 12.82% and an Activity [3] of 29.76%. It also gave an Activity [4] of 35.64% and a logP [5] of 1.3.
`O=C1c2nccnc2C(=O)N1Cc1ccc(Cl)cc1` gave a pIC50 [1] of 4.06.
Compound `CC(C)c1cccc(C(C)C)c1N1C(=O)c2ccccc2C1=O` has a pIC50 [1] of 4.64, an Activity [2] of 15.56% and an Activity [3] of 30.2%. For the same compound, the Activity [4] was 39.1% and the logP [5] was 5.1.
In the case of `O=C1c2nccnc2C(=O)N1C12CC3CC(CC(C3)C1)C2`, the pIC50 [1] was 4.74, the Activity [2] was 30.01% and the Activity [3] was 45.1%. It also gave an Activity [4] of 54.05% and a logP [5] of 1.8.
With `CC(C)(C)N1C(=O)c2cccnc2C1=O` the pIC50 [1] was 4.48, the Activity [2] was 11% and the Activity [3] was 25.07%. For the same compound, the Activity [4] was 30.23% and the logP [5] was 1.4.
In the case of `COc1ccc(CN2C(=O)c3nccnc3C2=O)cc1OC`, the pIC50 [1] was < 4.00.
For `CCN1C(=O)[C@@H]2C3C=CC(CC3)[C@@H]2C1=O`, the pIC50 [1] was < 4.00 and the logP [5] was 0.8.
`O=C1c2cccnc2C(=O)N1Cc1ccc(Cl)cc1` gave a pIC50 [1] of 4.02.
With `C[C@H](c1ccccc1)N1C(=O)c2nccnc2C1=O` the pIC50 [1] was 4.10.
Work on `O=C1c2ccccc2C(=O)N1Cc1ccccc1` yielded a pIC50 [1] of 4.00.
Work on `CC(C)c1cccc(C(C)C)c1N1C(=O)[C@@H]2C3C=CC(CC3)[C@@H]2C1=O` yielded a pIC50 [1] of 4.80, an Activity [2] of 32.4% and an Activity [3] of 49.11%. The Activity [4] was 59.2% and the logP [5] was 4.6.
For `C[C@@H](c1ccccc1)N1C(=O)c2ccccc2C1=O`, the pIC50 [1] was < 4.00.
`CC(C)c1cccc(C(C)C)c1N1C(=O)c2nccnc2C1=O` showed a pIC50 [1] of 4.70, an Activity [2] of 24.07% and an Activity [3] of 38.1%. The Activity [4] was 46.11% and the logP [5] was 4.2.
Compound `O=C1c2cccnc2C(=O)N1c1ccccc1` has a pIC50 [1] of 4.14.
Compound `Cc1cccc(C)c1N1C(=O)[C@@H]2C3C=CC(CC3)[C@@H]2C1=O` has a pIC50 [1] of 4.89, an Activity [2] of 38.4% and an Activity [3] of 53.2%. It also gave an Activity [4] of 67.98%, a logP [5] of 3.1 and a C50 [6] of 53 µg/mL.
For `O=C1c2ccccc2C(=O)N1c1ccccc1` [N-PHENYL-PHTHALIMIDE], the pIC50 [1] was 4.09.
Compound `O=C1c2ccccc2C(=O)N1C12CC3CC(CC(C3)C1)C2` has a pIC50 [1] of 4.70, an Activity [2] of 21.11% and an Activity [3] of 34.66%. The Activity [4] was 42.01% and the logP [5] was 2.7.
For `O=C1c2nccnc2C(=O)N1CCc1ccccc1`, the pIC50 [1] was < 4.00.
In the case of `C[C@H](c1ccccc1)N1C(=O)[C@@H]2C3C=CC(CC3)[C@@H]2C1=O`, the pIC50 [1] was 4.37.
`C[C@@H](c1ccccc1)N1C(=O)[C@@H]2C3C=CC(CC3)[C@@H]2C1=O` gave a pIC50 [1] of 4.31.
`O=c1c(O)c(-c2ccc(O)c(O)c2)oc2cc(O)cc(O)c12` [QUERCETIN] gave an Activity [2] of 39.9%, an Activity [3] of 49.9% and an Activity [4] of 71.3%.
In the case of `CCN1C(=O)c2cccnc2C1=O`, the pIC50 [1] was < 4.00.
`C[C@H](c1ccccc1)N1C(=O)c2cccnc2C1=O` gave a pIC50 [1] of 4.09.
With `O=C1[C@@H]2C3C=CC(CC3)[C@@H]2C(=O)N1Cc1ccc(Cl)cc1` the pIC50 [1] was 4.29.
In the case of `CC(C)(C)N1C(=O)c2nccnc2C1=O`, the pIC50 [1] was 4.49, the Activity [2] was 12% and the Activity [3] was 27.6%. It also gave an Activity [4] of 33.91% and a logP [5] of 0.9.
For `O=C1c2cccnc2C(=O)N1C12CC3CC(CC(C3)C1)C2`, the pIC50 [1] was 4.74, the Activity [2] was 31.1% and the Activity [3] was 46%. For the same compound, the Activity [4] was 56.1% and the logP [5] was 2.3.
`COc1ccc(CN2C(=O)[C@@H]3C4C=CC(CC4)[C@@H]3C2=O)cc1OC` gave a pIC50 [1] of 4.20.
In the case of `O=C1c2cccnc2C(=O)N1Cc1ccccc1`, the pIC50 [1] was < 4.00.
`C[C@@H](c1ccccc1)N1C(=O)c2cccnc2C1=O` showed a pIC50 [1] of 4.04.
`O=C1c2nccnc2C(=O)N1c1ccc(C(F)(F)F)cc1` gave a pIC50 [1] of 4.10.
`O=c1[nH]cc(F)c(=O)[nH]1` [FLUOROURACIL] showed a pIC50 [1] of 6.70.
`O=C1c2cccnc2C(=O)N1c1ccc(Cl)cc1` showed a pIC50 [1] of 4.04.
`C[C@@H](c1ccccc1)N1C(=O)c2nccnc2C1=O` gave a pIC50 [1] of 4.07.
Compound `Cc1cccc(C)c1N1C(=O)c2cccnc2C1=O` has a pIC50 [1] of 4.70, an Activity [2] of 22.21% and an Activity [3] of 35%. The Activity [4] was 44.16%, the logP [5] was 3.2 and the C50 [6] was 64 µg/mL.
`O=C1c2nccnc2C(=O)N1c1ccccc1` showed a pIC50 [1] of 4.15.
For `O=C1c2nccnc2C(=O)N1c1ccc(Cl)cc1`, the pIC50 [1] was 4.07.
`Cc1cccc(C)c1N1C(=O)c2nccnc2C1=O` gave a pIC50 [1] of 4.74, an Activity [2] of 28% and an Activity [3] of 42.03%. For the same compound, the Activity [4] was 50.1%, the logP [5] was 2.7 and the C50 [6] was 59 µg/mL.
Work on `COc1ccc(CN2C(=O)[C@@H]3C4C=CC(CC4)[C@@H]3C2=O)cc1` yielded a pIC50 [1] of 4.17.
In the case of `O=C1c2nccnc2C(=O)N1Cc1ccccc1`, the pIC50 [1] was < 4.00.
`CCCCCc1ccc(N2C(=O)c3cccnc3C2=O)cc1` showed a pIC50 [1] of 4.74, an Activity [2] of 32.11% and an Activity [3] of 47.05%. For the same compound, the Activity [4] was 57.87%, the logP [5] was 4.3 and the C50 [6] was 49 µg/mL.
`O=C1[C@@H]2C3C=CC(CC3)[C@@H]2C(=O)N1c1ccc(Cl)cc1` showed a pIC50 [1] of 4.11.
`O=C1[C@@H]2C3C=CC(CC3)[C@@H]2C(=O)N1Cc1ccccc1` gave a pIC50 [1] of 4.13 and a logP [5] of 2.3.
In the case of `O=C1c2ccccc2C(=O)N1CCc1ccccc1`, the pIC50 [1] was 4.00.
With `CC(C)c1cccc(C(C)C)c1N1C(=O)c2cccnc2C1=O` the pIC50 [1] was 4.68, the Activity [2] was 19.1% and the Activity [3] was 32.77%. For the same compound, the Activity [4] was 41.62% and the logP [5] was 4.6.
Work on `O=C1[C@@H]2C3C=CC(CC3)[C@@H]2C(=O)N1C12CC3CC(CC(C3)C1)C2` yielded a pIC50 [1] of 4.85, an Activity [2] of 35.5% and an Activity [3] of 53.2%. For the same compound, the Activity [4] was 68.11%, the logP [5] was 2.2 and the C50 [6] was 69 µg/mL.
With `COc1ccc(CN2C(=O)c3nccnc3C2=O)cc1` the pIC50 [1] was < 4.00.
For `COc1ccc(CN2C(=O)c3cccnc3C2=O)cc1OC`, the pIC50 [1] was < 4.00.
In the case of `CCN1C(=O)c2nccnc2C1=O`, the pIC50 [1] was < 4.00.
`O=C1[C@@H]2C3C=CC(CC3)[C@@H]2C(=O)N1c1ccccc1` showed a pIC50 [1] of 4.17.
`O=C1c2cccnc2C(=O)N1c1ccc(C(F)(F)F)cc1` gave a pIC50 [1] of 4.06.
